Experimental data from ChEMBL document CHEMBL3779833, “Hydroxyurea derivatives of irofulven with improved antitumor efficacy” (Bioorg Med Chem Lett, 2016).
Activity calls are given as the source filed them. No cut-off for these calls is given here.

Columns and labels:
[1] = Cytotoxicity against human CHRF-288-11 cells after 48 hrs by trypan blue exclusion assay; format: cell-based
Procedure, shortened: (§1)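 Cells exposed to drug for 48 h; growth measured by trypan blue exclusion. IC50 is the concentration giving 50% growth inhibition; values reported in nM.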

[2] = Cytotoxicity against human MV522 cells after 48 hrs by trypan blue exclusion assay; format: functional, cell-based; conditions: MV522, 48 h; procedure, shortened: as §1
[3] = Cytotoxicity against human SKOV3 cells after 48 hrs by sulforhodamine B assay; format: functional, cell-based; conditions: SK-OV-3, 48 h
[4] = Cytotoxicity against human SNB19 cells after 48 hrs by sulforhodamine B assay; format: functional, cell-based; conditions: SNB-19, 48 h
[5] = tested on: 786-0; assay: Cytotoxicity against human 786-0 cells after 48 hrs by sulforhodamine B assay; format: functional, cell-based; conditions: 786-0, 48 h
[6] = tested on: HT-29; assay: Cytotoxicity against human HT-29 cells after 48 hrs by sulforhodamine B assay; format: functional, cell-based; conditions: HT-29, 48 h
[7] = Cytotoxicity against human TK10 cells after 48 hrs by sulforhodamine B assay; format: functional, cell-based; conditions: TK-10, 48 h
[8] = Cytotoxicity against human SW620 cells after 48 hrs by sulforhodamine B assay; format: functional, cell-based; conditions: SW-620, 48 h
[9] = tested on: SK-MEL-5; assay: Cytotoxicity against human SK-MEL-5 cells after 48 hrs by sulforhodamine B assay; format: functional, cell-based; conditions: SK-MEL-5, 48 h
[10] = tested on: MCF7; assay: Cytotoxicity against human MCF7 cells after 48 hrs by sulforhodamine B assay; format: functional, cell-based; conditions: MCF7, 48 h
[11] = Cytotoxicity against human UACC257 cells after 48 hrs by sulforhodamine B assay; format: functional, cell-based; conditions: UACC-257, 48 h
[12] = tested on: NCI-H522; assay: Cytotoxicity against human NCI-H522 cells after 48 hrs by sulforhodamine B assay; format: functional, cell-based; conditions: NCI-H522, 48 h
[13] = Cytotoxicity against human PC3 cells after 48 hrs by sulforhodamine B assay; format: functional, cell-based; conditions: PC-3, 48 h
[14] = tested on: NCI-H460; assay: Cytotoxicity against human NCI-H460 cells after 48 hrs by sulforhodamine B assay; format: functional, cell-based; conditions: NCI-H460, 48 h, read-out: pIC50 (converted)
[15] = Cytotoxicity against human OVCAR4 cells after 48 hrs by sulforhodamine B assay; format: functional, cell-based; conditions: OVCAR-4, 48 h
[16] = tested on: KM12; assay: Cytotoxicity against human KM12 cells after 48 hrs by sulforhodamine B assay; format: functional, cell-based; conditions: KM12, 48 h
[17] = tested on: NCI-H322M; assay: Cytotoxicity against human NCI-H322M cells after 48 hrs by sulforhodamine B assay; format: functional, cell-based
[18] = tested on: EKVX; assay: Cytotoxicity against human EKVX cells after 48 hrs by sulforhodamine B assay; format: functional, cell-based
[19] = Cytotoxicity against human UO31 cells after 48 hrs by sulforhodamine B assay; format: functional, cell-based; conditions: UO-31, 48 h
[20] = Cytotoxicity against human IGROV1 cells after 48 hrs by sulforhodamine B assay; format: functional, cell-based; conditions: IGROV-1, 48 h
[21] = tested on: SK-MEL-2; assay: Cytotoxicity against human SK-MEL-2 cells after 48 hrs by sulforhodamine B assay; format: functional, cell-based; conditions: SK-MEL-2, 48 h
[22] = tested on: MDA-MB-435; assay: Cytotoxicity against human MDA-MB-435 cells after 48 hrs by sulforhodamine B assay; format: functional, cell-based; conditions: MDA-MB-435, 48 h
[23] = Cytotoxicity against human Caki1 cells after 48 hrs by sulforhodamine B assay; format: functional, cell-based; conditions: CAKI-1, 48 h
[24] = tested on: A549; assay: Cytotoxicity against human A549 cells after 48 hrs by sulforhodamine B assay; format: functional, cell-based; conditions: A549, 48 h, read-out: pIC50 (converted)
[25] = tested on: ACHN; assay: Cytotoxicity against human ACHN cells after 48 hrs by sulforhodamine B assay; format: functional, cell-based
[26] = tested on: M14; assay: Cytotoxicity against human M14 cells after 48 hrs by sulforhodamine B assay; format: functional, cell-based; conditions: M14, 48 h
[27] = tested on: NCI-H226; assay: Cytotoxicity against human NCI-H226 cells after 48 hrs by sulforhodamine B assay; format: functional, cell-based; conditions: NCI-H226, 48 h
[28] = tested on: T47D; assay: Cytotoxicity against human T47D cells after 48 hrs by sulforhodamine B assay; format: functional, cell-based
[29] = Cytotoxicity against human OVCAR8 cells after 48 hrs by sulforhodamine B assay; format: functional, cell-based; conditions: OVCAR-8, 48 h
[30] = Cytotoxicity against human HCC2998 cells after 48 hrs by sulforhodamine B assay; format: functional, cell-based; conditions: HCC 2998, 48 h
[31] = tested on: MDA-MB-231; assay: Cytotoxicity against human MDA-MB-231 cells after 48 hrs by sulforhodamine B assay; format: functional, cell-based; conditions: MDA-MB-231, 48 h
[32] = Cytotoxicity against human OVCAR5 cells after 48 hrs by sulforhodamine B assay; format: functional, cell-based; conditions: OVCAR-5, 48 h
[33] = tested on: NCI-H23; assay: Cytotoxicity against human NCI-H23 cells after 48 hrs by sulforhodamine B assay; format: functional, cell-based; conditions: NCI-H23, 48 h
[34] = Cytotoxicity against human BT549 cells after 48 hrs by sulforhodamine B assay; format: functional, cell-based; conditions: BT-549, 48 h
[35] = Cytotoxicity against human HCT15 cells after 48 hrs by sulforhodamine B assay; format: functional, cell-based; conditions: HCT-15, 48 h
[36] = Cytotoxicity against human SF539 cells after 48 hrs by sulforhodamine B assay; format: functional, cell-based; conditions: SF-539, 48 h
[37] = tested on: SK-MEL-28; assay: Cytotoxicity against human SK-MEL-28 cells after 48 hrs by sulforhodamine B assay; format: functional, cell-based; conditions: SK-MEL-28, 48 h
[38] = Cytotoxicity against human OVCAR3 cells after 48 hrs by sulforhodamine B assay; format: functional, cell-based; conditions: OVCAR-3, 48 h
[39] = tested on: SN12C; assay: Cytotoxicity against human SN12C cells after 48 hrs by sulforhodamine B assay; format: functional, cell-based
[40] = Cytotoxicity against human HOP92 cells after 48 hrs by sulforhodamine B assay; format: functional, cell-based; conditions: HOP-92, 48 h
[41] = Cytotoxicity against human NCI-ADR-RES cells after 48 hrs by sulforhodamine B assay; format: functional, cell-based
[42] = Cytotoxicity against human SNB75 cells after 48 hrs by sulforhodamine B assay; format: functional, cell-based; conditions: SNB-75, 48 h
[43] = Cytotoxicity against human SF268 cells after 48 hrs by sulforhodamine B assay; format: functional, cell-based; conditions: SF-268, 48 h
[44] = tested on: A498; assay: Cytotoxicity against human A498 cells after 48 hrs by sulforhodamine B assay; format: functional, cell-based; conditions: A498, 48 h
[45] = Cytotoxicity against human DU145 cells after 48 hrs by sulforhodamine B assay; format: functional, cell-based; conditions: DU-145, 48 h, read-out: pIC50 (converted)
[46] = Cytotoxicity against human RXF393 cells after 48 hrs by sulforhodamine B assay; format: functional, cell-based; conditions: RXF 393, 48 h
[47] = Cytotoxicity against human HCT116 cells after 48 hrs by sulforhodamine B assay; format: functional, cell-based; conditions: HCT-116, 48 h
[48] = tested on: Malme-3M; assay: Cytotoxicity against human MALME-3M cells after 48 hrs by sulforhodamine B assay; format: functional, cell-based
[49] = Cytotoxicity against human Hs 578T cells after 48 hrs by sulforhodamine B assay; format: functional, cell-based
[50] = tested on: U-251; assay: Cytotoxicity against human U251 cells after 48 hrs by sulforhodamine B assay; format: functional, cell-based; conditions: U-251, 48 h
[51] = Cytotoxicity against human COLO205 cells after 48 hrs by sulforhodamine B assay; format: functional, cell-based; conditions: COLO 205, 48 h
[52] = Cytotoxicity against human SF295 cells after 48 hrs by sulforhodamine B assay; format: functional, cell-based; conditions: SF-295, 48 h
[53] = Cytotoxicity against human HOP62 cells after 48 hrs by sulforhodamine B assay; format: functional, cell-based; conditions: HOP-62, 48 h
[54] = tested on: MV522; assay: Antitumor activity against human MV522 cells xenografted in Balb/c nu/nu mouse assessed as inhibition of tumor growth at 10 mg/kg, ip administered thrice a week for 3 weeks; format: functional, organism-based
Procedure, shortened: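 MV522 tumour xenografts in Balb/c nu/nu mice; drugs given intraperitoneally 3 times a week for 3 consecutive weeks at 10 mg/kg, the dose compared across agents; N = 8 per group.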

[55] = Selectivity index, ratio of IC50 for human CHRF-288-11 cells to IC50 for human MV522 cells; format: functional
Procedure, shortened: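 Ratio of the IC50 in megakaryocytic CHRF 288-11 (non-target) cells to the IC50 in MV522 adenocarcinoma (target) cells.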

[56] = Cytotoxicity against human LOXIMVI cells after 48 hrs by sulforhodamine B assay; format: functional, cell-based; conditions: LOX IMVI

CC(=O)ON(CC1=C(C)C=C2C(=O)[C@](C)(O)C3(CC3)C(C)=C21)C(N)=O
IC50 [1]: 1900 nM

NC(=O)NO [HYDROXYUREA]
IC50 [2]: > 650000 nM

CC1=C(CO)C2=C(C)C3(CC3)[C@@](C)(O)C(=O)C2=C1 [IROFULVEN]
IC50 [3]: 251 nM
IC50 [4]: 316 nM
IC50 [5]: 200 nM
IC50 [6]: 251 nM
IC50 [7]: 251 nM
IC50 [8]: 631 nM
IC50 [9]: 158 nM
IC50 [10]: 251 nM
IC50 [11]: 251 nM
IC50 [12]: 158 nM
IC50 [13]: 251 nM
IC50 [14]: < 50.1 nM
IC50 [15]: 251 nM
IC50 [16]: 631 nM
IC50 [17]: 251 nM
IC50 [18]: 200 nM
IC50 [19]: 200 nM
IC50 [20]: 158 nM
IC50 [21]: 200 nM
IC50 [22]: 1580 nM
IC50 [23]: 251 nM
IC50 [24]: < 126 nM
IC50 [1]: 290 nM
IC50 [25]: 251 nM
IC50 [26]: 251 nM
IC50 [27]: 200 nM
IC50 [28]: 200 nM
IC50 [29]: 200 nM
IC50 [30]: 158 nM
IC50 [31]: 316 nM
IC50 [32]: 158 nM
IC50 [33]: 79.4 nM
IC50 [34]: 316 nM
IC50 [35]: 316 nM
IC50 [36]: 158 nM
IC50 [37]: 631 nM
IC50 [38]: 251 nM
IC50 [39]: 398 nM
IC50 [40]: 316 nM
IC50 [41]: 251 nM
IC50 [42]: 200 nM
IC50 [43]: 251 nM
IC50 [44]: 200 nM
IC50 [45]: < 100 nM
IC50 [46]: 50.1 nM
IC50 [47]: 200 nM
IC50 [48]: 200 nM
IC50 [49]: 316 nM
IC50 [50]: 316 nM
IC50 [51]: 158 nM
IC50 [2]: 70 nM
IC50 [52]: 316 nM
IC50 [53]: 158 nM
TGI [54]: Active
Ratio IC50 [55]: 4.1
IC50 [56]: 631 nM

CC1=C(CN(O)C(N)=O)C2=C(C)C3(CC3)[C@@](C)(O)C(=O)C2=C1 [LP-184]
IC50 [3]: 316 nM
IC50 [4]: 126 nM
IC50 [5]: 126 nM
IC50 [6]: 126 nM
IC50 [7]: 31.6 nM
IC50 [8]: 15800 nM
IC50 [9]: 63.1 nM
IC50 [10]: 1260 nM
IC50 [11]: 251 nM
IC50 [12]: 1000 nM
IC50 [13]: 398 nM
IC50 [14]: < 10 nM
IC50 [15]: 100 nM
IC50 [16]: 398 nM
IC50 [17]: 100 nM
IC50 [18]: 316 nM
IC50 [19]: 25.1 nM
IC50 [20]: 25.1 nM
IC50 [21]: 398 nM
IC50 [22]: 398 nM
IC50 [23]: 50.1 nM
IC50 [24]: < 10 nM
IC50 [1]: 8800 nM
IC50 [25]: 31.6 nM
IC50 [26]: 200 nM
IC50 [27]: 200 nM
IC50 [28]: 63.1 nM
IC50 [29]: 316 nM
IC50 [30]: 12.6 nM
IC50 [31]: 251 nM
IC50 [32]: 25.1 nM
IC50 [33]: 15.8 nM
IC50 [34]: 158 nM
IC50 [35]: 126 nM
IC50 [36]: 20 nM
IC50 [37]: 126 nM
IC50 [38]: 50.1 nM
IC50 [39]: 316 nM
IC50 [40]: 39.8 nM
IC50 [41]: 158 nM
IC50 [42]: 31.6 nM
IC50 [43]: 20 nM
IC50 [44]: 31.6 nM
IC50 [45]: < 10 nM
IC50 [46]: 15.8 nM
IC50 [47]: 158 nM
IC50 [48]: 126 nM
IC50 [49]: 501 nM
IC50 [50]: 126 nM
IC50 [51]: 25.1 nM
IC50 [2]: 210 nM
IC50 [52]: 50.1 nM
IC50 [53]: 25.1 nM
TGI [54]: Active
Ratio IC50 [55]: 41.9
IC50 [56]: 316 nM
